Molecules are shown by their SMILES. In brackets after ≈: the same amount, converted by molar mass. Activity calls are given as the source filed them. No cut-off for these calls is given here.

One data set relates to SK-BR-3. Briefly: Growth inhibition of human SK-BR-3 cells incubated for 72 hrs by cell-titer-Glo luminescent cell viability assay. Type of data set: functional. To be noted: SK-BR-3, 72 h. In a few lines: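 SK-BR-3 (ATCC) kept in medium with 10% FBS, penicillin and streptomycin, subcultured every 3 days. 3 × 10^3 cells seeded, left overnight, then compound diluted in culture medium added. Viability by CellTiter-Glo luminescence after 72 h.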

The nature of data set [1]: Permeability of the compound at 10 umol/L incubated for 3 hrs by LC/MS/MS detection based PAMPA method. It counts as ADME. To be noted: read-out: permeability. The method in brief: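 PAMPA: donor buffer pH 7.4 holding 10 μmol/L compound; acceptor filter coated with GIT-0 lipid, acceptor sink buffer. 3 h at room temperature. Compound in donor and acceptor wells quantified by LC/MS/MS.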

The target of data set [2] is STE20/SPS1-related proline-alanine-rich protein kinase (Homo sapiens) (UniProt Q9UEW8). Briefly: Inhibition of N-terminal His tagged recombinant full-length human STK39 expressed in baculovirus infected Sf9 cells at 1 uM.
A short description of data set [3]: Solubility in aqueous buffer solution at pH 6.8 by UV absorbance spectroscopy. Type of data set: physicochemical. In a few lines:
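Compound in DMSO spiked into aqueous buffer pH 6.8 and incubated. Precipitate removed by filtration, dissolved compound quantified by UV absorbance of the filtrate.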

Another data set concerns the target CDK9/cyclin T1 (Homo sapiens, UniProt P50750). Type of data set: protein-complex assay.
The next data set concerns the target CDK8/Cyclin C (Homo sapiens, UniProt P49336). Put plainly: Inhibition of GST-tagged human CDK8/CycC (04 to 109 residues) using kinase tracer 236 probe incubated for 60 mins by TR-FRET assay. Type of data set: protein-complex assay. In general terms: TR-FRET usually uses a lanthanide donor and a delayed reading to cut background.
In data set [4] the target is T1, Serine/threonine-protein kinase TAO1 (Homo sapiens) (UniProt Q7L7X3).
T1 sequence (whole entry): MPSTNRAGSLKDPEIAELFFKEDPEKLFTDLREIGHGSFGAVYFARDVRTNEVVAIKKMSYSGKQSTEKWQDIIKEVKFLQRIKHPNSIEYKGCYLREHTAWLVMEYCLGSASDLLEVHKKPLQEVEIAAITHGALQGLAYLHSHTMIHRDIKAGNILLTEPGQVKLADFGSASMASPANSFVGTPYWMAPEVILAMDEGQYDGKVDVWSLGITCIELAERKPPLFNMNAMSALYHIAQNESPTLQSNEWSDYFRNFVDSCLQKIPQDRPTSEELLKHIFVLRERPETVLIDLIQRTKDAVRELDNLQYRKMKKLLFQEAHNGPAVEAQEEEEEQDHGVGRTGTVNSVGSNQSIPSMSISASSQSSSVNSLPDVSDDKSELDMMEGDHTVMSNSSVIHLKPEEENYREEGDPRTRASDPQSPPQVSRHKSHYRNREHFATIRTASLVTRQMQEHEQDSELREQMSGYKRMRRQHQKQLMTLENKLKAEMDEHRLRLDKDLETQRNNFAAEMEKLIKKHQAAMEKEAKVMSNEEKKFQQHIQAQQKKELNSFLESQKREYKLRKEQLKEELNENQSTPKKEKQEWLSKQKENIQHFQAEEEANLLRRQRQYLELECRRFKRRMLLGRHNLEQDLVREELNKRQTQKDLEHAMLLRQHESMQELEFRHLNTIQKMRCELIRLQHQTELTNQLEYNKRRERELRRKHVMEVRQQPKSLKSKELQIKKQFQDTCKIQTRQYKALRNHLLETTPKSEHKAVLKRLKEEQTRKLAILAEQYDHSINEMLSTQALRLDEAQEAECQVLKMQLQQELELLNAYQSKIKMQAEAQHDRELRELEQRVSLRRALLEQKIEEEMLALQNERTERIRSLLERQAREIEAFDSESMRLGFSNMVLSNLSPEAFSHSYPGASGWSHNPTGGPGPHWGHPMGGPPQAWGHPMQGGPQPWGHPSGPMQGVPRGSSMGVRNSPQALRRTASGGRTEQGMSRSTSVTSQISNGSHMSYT
Put plainly: Inhibition of N-terminal GST tagged recombinant human TAOK1 (1 to 314 residues) expressed in baculovirus infected Sf9 cells at 1 uM.

The next data set addresses CDK7/Cyclin H/MNAT1 (Homo sapiens, UniProt P50613).
A short description of data set [5]: Partition coefficient between 1-octanol and aqueous buffer, log D of the compound at pH 7.4 buffer by chromatography. To be noted: 1-octanol/aqueous buffer. It counts as physicochemical. In a few lines: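 log D as octanol/buffer partition at pH 7.4, determined chromatographically.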
The target of data set [6] is T2, Cyclin-dependent kinase 12 (Homo sapiens, UniProt Q9NYV4). Briefly: Time dependent inhibition of human CDK12 incubated for 0 to 5 hrs using ULight-4E-BP1 (Thr37/Thr46) substrate by LANCE system based assay.
Target sequence in this assay (Q9NYV4 whole entry, looked up): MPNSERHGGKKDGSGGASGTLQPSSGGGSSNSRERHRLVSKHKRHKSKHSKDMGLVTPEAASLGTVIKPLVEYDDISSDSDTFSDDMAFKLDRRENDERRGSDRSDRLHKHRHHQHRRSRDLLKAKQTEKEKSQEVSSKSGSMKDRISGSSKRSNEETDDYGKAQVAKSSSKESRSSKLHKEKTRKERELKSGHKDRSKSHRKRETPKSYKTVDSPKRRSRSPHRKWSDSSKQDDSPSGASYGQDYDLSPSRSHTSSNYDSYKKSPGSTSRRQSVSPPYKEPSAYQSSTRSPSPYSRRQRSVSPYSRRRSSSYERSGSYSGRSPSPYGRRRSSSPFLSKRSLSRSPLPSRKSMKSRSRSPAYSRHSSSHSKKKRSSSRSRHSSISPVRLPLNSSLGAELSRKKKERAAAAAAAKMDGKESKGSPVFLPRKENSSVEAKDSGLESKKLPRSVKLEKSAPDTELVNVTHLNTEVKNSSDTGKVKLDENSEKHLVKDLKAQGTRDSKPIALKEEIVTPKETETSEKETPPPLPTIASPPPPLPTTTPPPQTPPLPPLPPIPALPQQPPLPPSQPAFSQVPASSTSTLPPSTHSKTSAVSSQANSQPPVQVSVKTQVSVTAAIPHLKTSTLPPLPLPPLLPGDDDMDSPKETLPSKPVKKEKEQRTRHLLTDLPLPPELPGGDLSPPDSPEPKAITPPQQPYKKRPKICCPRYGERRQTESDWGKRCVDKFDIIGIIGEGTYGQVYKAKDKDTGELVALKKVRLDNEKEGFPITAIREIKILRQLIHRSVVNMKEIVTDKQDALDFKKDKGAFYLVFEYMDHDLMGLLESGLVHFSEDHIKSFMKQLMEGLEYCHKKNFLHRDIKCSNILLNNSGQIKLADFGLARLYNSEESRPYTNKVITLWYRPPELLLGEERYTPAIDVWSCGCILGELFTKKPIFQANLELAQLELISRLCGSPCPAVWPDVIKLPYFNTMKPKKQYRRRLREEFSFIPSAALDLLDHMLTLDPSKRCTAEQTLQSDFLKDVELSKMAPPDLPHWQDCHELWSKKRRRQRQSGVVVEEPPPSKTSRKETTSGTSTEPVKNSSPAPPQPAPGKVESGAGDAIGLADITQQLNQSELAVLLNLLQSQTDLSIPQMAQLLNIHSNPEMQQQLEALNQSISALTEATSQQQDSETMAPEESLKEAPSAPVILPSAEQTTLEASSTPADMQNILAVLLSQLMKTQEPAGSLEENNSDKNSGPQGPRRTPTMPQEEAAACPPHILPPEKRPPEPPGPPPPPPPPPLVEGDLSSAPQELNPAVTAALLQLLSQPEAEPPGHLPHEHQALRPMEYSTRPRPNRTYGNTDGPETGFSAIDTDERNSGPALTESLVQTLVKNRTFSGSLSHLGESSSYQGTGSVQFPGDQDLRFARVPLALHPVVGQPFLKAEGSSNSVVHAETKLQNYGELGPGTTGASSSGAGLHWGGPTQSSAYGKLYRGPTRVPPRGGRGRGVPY
Data set [7] concerns the target T3, Dual specificity tyrosine-phosphorylation-regulated kinase 2 (Homo sapiens) (UniProt Q92630).
T3 sequence (whole entry): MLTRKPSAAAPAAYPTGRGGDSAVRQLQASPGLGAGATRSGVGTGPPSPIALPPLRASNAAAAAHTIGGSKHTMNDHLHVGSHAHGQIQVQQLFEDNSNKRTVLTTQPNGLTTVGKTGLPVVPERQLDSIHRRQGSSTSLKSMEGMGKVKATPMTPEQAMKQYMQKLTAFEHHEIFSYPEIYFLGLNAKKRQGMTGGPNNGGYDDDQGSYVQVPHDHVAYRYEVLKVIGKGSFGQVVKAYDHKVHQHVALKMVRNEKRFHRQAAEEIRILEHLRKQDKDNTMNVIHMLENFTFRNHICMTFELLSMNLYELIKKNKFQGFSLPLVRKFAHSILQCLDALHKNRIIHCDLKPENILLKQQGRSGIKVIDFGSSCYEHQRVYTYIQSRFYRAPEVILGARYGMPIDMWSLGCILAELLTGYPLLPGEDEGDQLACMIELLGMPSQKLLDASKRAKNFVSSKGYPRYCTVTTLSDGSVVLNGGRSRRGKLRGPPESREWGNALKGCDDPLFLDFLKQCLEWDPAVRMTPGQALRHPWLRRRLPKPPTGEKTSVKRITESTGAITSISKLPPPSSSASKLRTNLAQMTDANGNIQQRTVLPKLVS
Briefly: Inhibition of N-terminal GST tagged recombinant full-length human DYRK2 expressed in Escherichia coli at 1 uM.

Data set [8] deals with Cyclin-dependent kinase 13/Cyclin-K (Homo sapiens, UniProt Q14004). Briefly: Inhibition of N-terminal FLAG-tagged human full-length CDK13 (1 to 1512 residues)/N-terminal His-tagged CycK (1 to 580 residues) expressed in Sf9 cells assessed as reduction in ATP-dependent ULight-4E-BP1 (Thr37/Thr46) substrate peptide phosphorylation pre-incubated for 60 mins by LANCE Ultra assay.

In another data set the target is CDK12/Cyclin K (Homo sapiens, UniProt Q9NYV4). Briefly: Inhibition of N-terminal FLAG-tagged human full-length CDK12 (1 to 1490 residues)/N-terminal His-tagged CycK (1 to 580 residues) expressed in Sf9 cells assessed as reduction in ATP-dependent ULight-4E-BP1 (Thr37/Thr46) substrate peptide phosphorylation pre-incubated for 60 mins by LANCE Ultra assay.
Sequence of CDK12/Cyclin K (O75909 whole entry, the tested form may be a part): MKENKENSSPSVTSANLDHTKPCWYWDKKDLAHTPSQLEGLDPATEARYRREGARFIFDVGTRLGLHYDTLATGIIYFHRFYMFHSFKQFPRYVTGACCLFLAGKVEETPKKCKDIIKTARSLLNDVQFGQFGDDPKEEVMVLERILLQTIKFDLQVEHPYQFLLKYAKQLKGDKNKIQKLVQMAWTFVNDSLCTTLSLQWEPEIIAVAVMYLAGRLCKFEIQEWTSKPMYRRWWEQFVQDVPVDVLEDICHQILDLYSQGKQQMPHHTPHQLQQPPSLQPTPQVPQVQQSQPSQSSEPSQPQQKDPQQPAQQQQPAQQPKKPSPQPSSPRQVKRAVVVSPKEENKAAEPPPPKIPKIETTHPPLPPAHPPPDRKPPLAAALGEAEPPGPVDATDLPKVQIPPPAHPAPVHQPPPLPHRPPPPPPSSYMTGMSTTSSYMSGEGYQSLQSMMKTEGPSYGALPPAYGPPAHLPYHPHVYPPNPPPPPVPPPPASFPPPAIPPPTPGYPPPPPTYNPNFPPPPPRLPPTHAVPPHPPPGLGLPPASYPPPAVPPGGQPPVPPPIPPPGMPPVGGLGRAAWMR
Sequence of CDK12/Cyclin K (Q9NYV4 whole entry, the tested form may be a part): as the sequence (Q9NYV4 whole entry, looked up) above
The target of data set [9] is T2, Cyclin-dependent kinase 12. Put plainly: Inhibition of CDK12 in human SK-BR-3 cells assessed as reduction in RNA polymerase 2 Ser2 phosphorylation incubated for 4 hrs by. Type of data set: cell-based.
Target sequence in this assay (Q9NYV4 whole entry): as the sequence (Q9NYV4 whole entry, looked up) above

Sequence of CDK7/Cyclin H/MNAT1 (P51946 whole entry): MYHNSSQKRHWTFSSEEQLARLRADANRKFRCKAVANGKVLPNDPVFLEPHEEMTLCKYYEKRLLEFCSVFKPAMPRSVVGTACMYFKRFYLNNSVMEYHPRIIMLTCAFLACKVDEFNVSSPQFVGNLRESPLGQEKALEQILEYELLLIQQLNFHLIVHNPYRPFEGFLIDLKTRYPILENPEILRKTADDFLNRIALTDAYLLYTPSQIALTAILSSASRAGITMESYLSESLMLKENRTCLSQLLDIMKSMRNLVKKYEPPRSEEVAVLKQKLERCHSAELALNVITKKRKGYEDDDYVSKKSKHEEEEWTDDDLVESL
Sequence of CDK7/Cyclin H/MNAT1 (P50613 whole entry): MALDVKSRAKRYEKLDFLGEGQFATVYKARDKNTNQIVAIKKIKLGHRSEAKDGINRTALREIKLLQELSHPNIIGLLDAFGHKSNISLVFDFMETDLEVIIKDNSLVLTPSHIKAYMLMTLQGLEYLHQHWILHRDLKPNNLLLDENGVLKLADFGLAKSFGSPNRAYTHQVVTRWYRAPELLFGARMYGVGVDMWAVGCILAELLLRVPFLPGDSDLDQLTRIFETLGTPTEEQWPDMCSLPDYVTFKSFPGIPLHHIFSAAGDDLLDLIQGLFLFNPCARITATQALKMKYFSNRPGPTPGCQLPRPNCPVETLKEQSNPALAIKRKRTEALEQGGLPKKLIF
Sequence of CDK7/Cyclin H/MNAT1 (P51948 whole entry, further chain): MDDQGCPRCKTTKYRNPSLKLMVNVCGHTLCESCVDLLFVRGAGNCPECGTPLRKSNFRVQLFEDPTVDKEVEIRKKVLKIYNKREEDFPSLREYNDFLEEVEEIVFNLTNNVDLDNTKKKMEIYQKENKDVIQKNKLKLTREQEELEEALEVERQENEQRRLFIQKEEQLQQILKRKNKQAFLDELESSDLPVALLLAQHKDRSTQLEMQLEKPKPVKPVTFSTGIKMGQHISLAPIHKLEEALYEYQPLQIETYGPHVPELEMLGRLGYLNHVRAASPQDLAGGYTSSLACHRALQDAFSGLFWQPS
Sequence of CDK9/cyclin T1 (O60563 whole entry, the tested form may be a part): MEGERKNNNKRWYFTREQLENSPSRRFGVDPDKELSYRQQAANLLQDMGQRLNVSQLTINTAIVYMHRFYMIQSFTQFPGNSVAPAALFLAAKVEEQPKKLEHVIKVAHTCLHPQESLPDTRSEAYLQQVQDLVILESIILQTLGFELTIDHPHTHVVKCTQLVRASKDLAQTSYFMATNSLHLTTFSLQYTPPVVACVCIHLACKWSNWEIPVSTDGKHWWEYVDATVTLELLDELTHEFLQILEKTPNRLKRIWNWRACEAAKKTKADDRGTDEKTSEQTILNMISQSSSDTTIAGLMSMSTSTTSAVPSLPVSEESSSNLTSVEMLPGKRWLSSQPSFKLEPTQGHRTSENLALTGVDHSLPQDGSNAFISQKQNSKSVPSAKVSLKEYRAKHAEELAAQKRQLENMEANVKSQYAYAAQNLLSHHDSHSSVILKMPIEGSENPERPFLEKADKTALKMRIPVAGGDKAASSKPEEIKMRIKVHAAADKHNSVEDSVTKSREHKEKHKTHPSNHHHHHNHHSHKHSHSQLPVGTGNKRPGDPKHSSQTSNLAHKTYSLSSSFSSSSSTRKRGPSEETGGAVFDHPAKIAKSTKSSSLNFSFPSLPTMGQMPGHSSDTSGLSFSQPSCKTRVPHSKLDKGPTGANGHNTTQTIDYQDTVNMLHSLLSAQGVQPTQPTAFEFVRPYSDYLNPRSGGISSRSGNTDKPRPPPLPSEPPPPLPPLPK
Sequence of CDK9/cyclin T1 (P50750 whole entry, the tested form may be a part): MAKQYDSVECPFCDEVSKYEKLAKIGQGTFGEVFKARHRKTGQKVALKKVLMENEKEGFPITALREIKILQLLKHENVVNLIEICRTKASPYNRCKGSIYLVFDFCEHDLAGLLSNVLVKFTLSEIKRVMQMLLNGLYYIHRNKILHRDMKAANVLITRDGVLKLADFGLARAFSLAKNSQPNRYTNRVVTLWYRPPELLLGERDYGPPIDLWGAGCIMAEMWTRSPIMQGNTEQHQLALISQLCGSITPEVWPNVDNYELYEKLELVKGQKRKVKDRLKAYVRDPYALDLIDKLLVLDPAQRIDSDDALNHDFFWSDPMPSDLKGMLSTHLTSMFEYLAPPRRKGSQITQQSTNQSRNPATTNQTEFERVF
Sequence of CDK8/Cyclin C (P49336 whole entry, the tested form may be a part): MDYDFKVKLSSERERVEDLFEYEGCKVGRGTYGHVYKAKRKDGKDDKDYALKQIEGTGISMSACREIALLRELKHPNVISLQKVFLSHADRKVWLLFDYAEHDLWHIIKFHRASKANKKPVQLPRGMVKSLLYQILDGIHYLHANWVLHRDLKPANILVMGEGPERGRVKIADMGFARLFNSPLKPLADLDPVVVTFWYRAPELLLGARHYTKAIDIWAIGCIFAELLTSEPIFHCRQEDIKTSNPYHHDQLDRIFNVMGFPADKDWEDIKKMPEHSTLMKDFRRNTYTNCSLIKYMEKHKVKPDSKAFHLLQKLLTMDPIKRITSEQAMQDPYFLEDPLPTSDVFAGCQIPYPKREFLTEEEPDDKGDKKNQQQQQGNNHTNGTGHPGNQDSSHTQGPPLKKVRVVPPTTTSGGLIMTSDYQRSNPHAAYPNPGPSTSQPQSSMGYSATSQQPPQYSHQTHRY
Sequence of CDK8/Cyclin C (P24863 whole entry, further chain, the tested form may be a part): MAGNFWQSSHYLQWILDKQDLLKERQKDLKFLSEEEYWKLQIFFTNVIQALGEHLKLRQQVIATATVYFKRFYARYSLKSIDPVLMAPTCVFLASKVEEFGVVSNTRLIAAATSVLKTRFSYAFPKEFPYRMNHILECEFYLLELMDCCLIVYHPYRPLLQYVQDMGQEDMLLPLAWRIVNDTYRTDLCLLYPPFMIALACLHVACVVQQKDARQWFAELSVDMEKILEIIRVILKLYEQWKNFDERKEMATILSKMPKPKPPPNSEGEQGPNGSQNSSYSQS

What is called GI50 is the concentration that inhibits growth by half. Low values mean greater sensitivity of the cells, high ones lower sensitivity of the cells. A word on the inhibition: it is the share of the control response that was lost under treatment. In general, solubility refers to the concentration that dissolves in the medium under given conditions. A low value points to little dissolved substance. As a reminder, the IC50 is the midpoint of a concentration-inhibition curve. A word on the chromatographic logD: it is lipophilicity estimated from chromatographic retention. A low value points to a more hydrophilic compound. The molecule `Cn1cc(-c2ccc(N(C(=O)NCc3ccccc3)[C@H]3CC[C@H](Nc4ccc(C#N)cn4)CC3)cc2)ccc1=O` gave a concentration for 50% growth inhibition (GI50) with SK-BR-3 of 800 nM. The Papp at 3 h, 10 µM in data set [1] came to 27.3 ×10⁻⁶ cm/s. Moreover, the inhibition in [2], in [4] and in data set [7] was more than 80% throughout. This molecule also had a solubility in data set [3] of 7.7 µg/mL (≈ 14.5 µM). The values for the IC50 on CDK9/cyclin T1, against CDK8/Cyclin C and at CDK7/Cyclin H/MNAT1 were 16000 nM, more than 10000 nM and more than 10000 nM, respectively. Besides, in [5], the chromatographic logD came to 2.4. In data set [6], the TDI result is “inactive”.
With `Cn1cc(-c2ccc(N(C(=O)NCc3ccccc3)[C@H]3CC[C@@H](Nc4ccc(C#N)cn4)CC3)cc2)cn1`, the half-maximal inhibitory concentration (IC50) against CDK9/cyclin T1 was more than 30000 nM; in data set [8] it was more than 10000 nM; at CDK8/Cyclin C, more than 10000 nM; at CDK12/Cyclin K, more than 30000 nM; against CDK7/Cyclin H/MNAT1, more than 10000 nM.
Take `CC(C)C(=O)OC[C@@H]1O[C@@H](n2cnc(N)c3c(C(N)=O)c(Br)nc2-3)[C@@H](O)[C@@H]1O`: the IC50 on CDK9/cyclin T1 worked out at 220 nM; in [9] it was 259 nM; on CDK12/Cyclin K it was 110 nM; against CDK7/Cyclin H/MNAT1, 1200 nM.
